# From ChEMBL document CHEMBL4406821, “Novel dual inhibitors targeting CDK4 and VEGFR2 synergistically suppressed cancer progression and angiogenesis” (Eur J Med Chem, 2019)
# What was measured:
# [1] = biological target: Fibroblast growth factor receptor 1 (Homo sapiens) (UniProt P11362); assay: Inhibition of recombinant human FGFR1 (456 to 765 residues) at 1 uM using KKKSPGEYVNIEFG as substrate incubated for 40 mins in presence of [gamma-33P]-ATP by scintillation counting method relative to control
# Sequence of Fibroblast growth factor receptor 1 (Homo sapiens) (P11362 22-822 limits assumed): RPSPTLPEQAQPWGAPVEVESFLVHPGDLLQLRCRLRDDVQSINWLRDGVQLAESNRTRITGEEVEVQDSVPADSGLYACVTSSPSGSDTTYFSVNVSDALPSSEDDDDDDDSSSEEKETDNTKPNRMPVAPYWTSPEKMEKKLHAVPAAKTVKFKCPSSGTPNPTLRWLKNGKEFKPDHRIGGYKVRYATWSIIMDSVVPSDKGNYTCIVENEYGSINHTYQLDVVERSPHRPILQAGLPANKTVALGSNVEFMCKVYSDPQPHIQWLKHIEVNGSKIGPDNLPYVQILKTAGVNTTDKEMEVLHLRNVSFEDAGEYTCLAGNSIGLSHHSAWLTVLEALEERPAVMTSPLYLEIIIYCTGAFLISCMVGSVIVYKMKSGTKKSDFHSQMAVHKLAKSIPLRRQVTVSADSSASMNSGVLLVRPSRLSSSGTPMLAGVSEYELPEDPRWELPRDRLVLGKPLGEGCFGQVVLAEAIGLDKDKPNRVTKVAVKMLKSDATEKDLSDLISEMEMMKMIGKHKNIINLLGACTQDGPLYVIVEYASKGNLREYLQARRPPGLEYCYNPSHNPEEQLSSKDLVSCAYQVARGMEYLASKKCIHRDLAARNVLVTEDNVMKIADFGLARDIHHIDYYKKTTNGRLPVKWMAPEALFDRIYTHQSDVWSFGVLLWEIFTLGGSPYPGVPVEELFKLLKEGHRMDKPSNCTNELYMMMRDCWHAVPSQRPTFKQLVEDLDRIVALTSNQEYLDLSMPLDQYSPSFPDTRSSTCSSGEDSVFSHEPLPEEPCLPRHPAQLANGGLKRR
# Summary of the method: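 Tested at a single 1 uM in an outsourced commercial kinase-profiling panel, read as percent inhibition. Each value is the mean of two independent experiments.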
# [2] = biological target: cAMP-dependent protein kinase catalytic subunit PRKX (Homo sapiens) (UniProt P51817); assay: Inhibition of recombinant human full length PrKX at 1 uM using RRRLSFAEPG as substrate incubated for 40 mins in presence of [gamma-33P]-ATP by scintillation counting method relative to control
# Sequence of cAMP-dependent protein kinase catalytic subunit PRKX (Homo sapiens) (P51817 whole entry): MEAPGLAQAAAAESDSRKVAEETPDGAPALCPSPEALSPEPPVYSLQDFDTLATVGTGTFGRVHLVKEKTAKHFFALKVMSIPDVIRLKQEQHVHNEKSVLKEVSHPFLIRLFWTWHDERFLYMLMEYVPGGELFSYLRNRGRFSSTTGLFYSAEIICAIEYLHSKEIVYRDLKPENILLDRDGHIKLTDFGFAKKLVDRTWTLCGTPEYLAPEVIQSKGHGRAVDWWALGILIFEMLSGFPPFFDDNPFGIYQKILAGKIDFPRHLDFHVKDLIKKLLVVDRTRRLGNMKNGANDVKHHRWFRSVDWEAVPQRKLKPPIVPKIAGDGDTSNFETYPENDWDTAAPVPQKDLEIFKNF
# [3] = biological target: MAP kinase-activated protein kinase 5 (Homo sapiens) (UniProt Q8IW41); assay: Inhibition of recombinant human full length PRAK at 1 uM using KKLRRTLSVA as substrate incubated for 40 mins in presence of [gamma-33P]-ATP by scintillation counting method relative to control
# Sequence of MAP kinase-activated protein kinase 5 (Homo sapiens) (Q8IW41 whole entry): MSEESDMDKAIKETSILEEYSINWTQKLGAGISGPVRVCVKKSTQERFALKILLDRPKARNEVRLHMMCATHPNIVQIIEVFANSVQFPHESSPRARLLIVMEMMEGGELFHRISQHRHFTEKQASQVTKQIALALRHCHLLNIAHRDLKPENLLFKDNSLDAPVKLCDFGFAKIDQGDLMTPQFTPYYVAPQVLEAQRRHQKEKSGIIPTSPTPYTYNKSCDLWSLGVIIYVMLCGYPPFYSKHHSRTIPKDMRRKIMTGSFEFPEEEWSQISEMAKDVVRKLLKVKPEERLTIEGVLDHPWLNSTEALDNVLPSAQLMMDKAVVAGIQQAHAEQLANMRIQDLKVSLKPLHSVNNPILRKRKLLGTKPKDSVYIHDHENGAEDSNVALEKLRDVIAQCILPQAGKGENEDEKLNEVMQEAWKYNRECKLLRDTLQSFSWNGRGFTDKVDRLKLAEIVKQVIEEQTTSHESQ
# [4] = Toxicity in NOD/SCID BALB/c mouse xenografted with human SiHa cells assessed as body weight at 40 mg/kg, po administered for 21 days; type: organism-based; settings: in vivo, 504 h
# Summary of the method: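 Female NOD/SCID Balb/c mice, 6–8 weeks, implanted subcutaneously in right flank with 2×10^6 SiHa cells in 100 µL medium. At 100 mm³ tumors, randomized (5 mice/group) to daily oral gavage. Body weight monitored every 3 days; study ended day 21.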
Compound,inhibition [1] [%],inhibition [2] [%],inhibition [3] [%],Activity [4]
Cc1ccc(NC(=O)C2(C(=O)Nc3ccc(Nc4ncc(F)c(-c5cc(F)c6nc(C)n(C(C)C)c6c5)n4)cc3)CC2)cc1,0,43,1,–
COc1cc2nccc(Oc3ccc(NC(=O)C4(C(=O)Nc5ccc(F)cc5)CC4)cc3)c2cc1OC [CABOZANTINIB],–,–,–,Non-Toxic
